Experimental data taken from ChEMBL document CHEMBL3632461 (J Med Chem, 2015).

How the values were obtained:
[1] = Retention time of the compound in sodium phosphate buffer at 10 uM after 60 mins by LC-MS/MS analysis in presence of H2O2; assay type: physicochemical; settings: 1 h
[2] = Drug metabolism assessed as formation of 5-(2,4-dimethoxyphenyl)-7-oxo-2,3,4,7-tetrahydrooxazolo[3,2-a]pyrimidin-4-ium at 10 uM after 60 mins by LC-MS/MS analysis in presence of human MPO/H2O2/Cl-; assay type: physicochemical; settings: 1 h
Procedure, shortened: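 Also incubated at 10 μM in a human MPO/H₂O₂/Cl⁻ system. Parent and cyclic ether product tracked by LC−MS/MS using retention time and MH⁺.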

Cytochrome P450 3A4 [3] = molecular target: T1, Cytochrome P450 3A4 (Homo sapiens, UniProt P08684); test: Reversible inhibition of CYP3A4 in human liver microsomes by LC-MS/MS analysis; assay type: ADME
Procedure, shortened: (§1)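 Reversible inhibition of the major CYP enzymes tested in human liver microsomes using established protocols.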

Cytochrome P450 1A2 [4] = molecular target: T2, Cytochrome P450 1A2 (Homo sapiens, UniProt P05177); test: Reversible inhibition of CYP1A2 phenacetin O-deethylase activity in human liver microsomes by LC-MS/MS analysis; assay type: ADME; procedure, shortened: as §1
T2 sequence (P05177 whole entry): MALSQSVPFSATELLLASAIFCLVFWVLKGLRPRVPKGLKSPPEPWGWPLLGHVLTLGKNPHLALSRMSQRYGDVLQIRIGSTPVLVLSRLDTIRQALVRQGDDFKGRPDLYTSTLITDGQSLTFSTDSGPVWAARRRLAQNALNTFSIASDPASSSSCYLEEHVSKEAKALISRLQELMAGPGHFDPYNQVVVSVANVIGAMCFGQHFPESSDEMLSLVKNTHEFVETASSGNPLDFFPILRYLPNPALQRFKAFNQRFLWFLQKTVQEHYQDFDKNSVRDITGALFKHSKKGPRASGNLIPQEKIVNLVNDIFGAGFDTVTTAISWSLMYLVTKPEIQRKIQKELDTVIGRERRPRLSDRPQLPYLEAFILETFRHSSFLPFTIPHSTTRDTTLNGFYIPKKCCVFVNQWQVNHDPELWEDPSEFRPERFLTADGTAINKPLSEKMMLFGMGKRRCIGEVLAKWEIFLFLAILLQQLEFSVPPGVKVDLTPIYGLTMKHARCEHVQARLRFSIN

Cytochrome P450 2D6 [5] = molecular target: T3, Cytochrome P450 2D6 (Homo sapiens, UniProt P10635); test: Time-dependent inhibition of CYP2D6 in human liver microsomes; assay type: ADME
Procedure, shortened: (§2)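 Time- and concentration-dependent CYP inhibition assessed by an IC₅₀ shift assay in human liver microsomes.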

Cytochrome P450 3A4 [6] = molecular target: T1, Cytochrome P450 3A4; test: Time-dependent inhibition of CYP3A4 in human liver microsomes; assay type: ADME; procedure, shortened: as §2
[7] = Elimination half life in cynomolgus monkey at 1 mg/kg, iv and 3 or 5 mg/kg, po; assay type: ADME, organism-based, Macaca fascicularis; settings: in vivo
Procedure, shortened: (§3)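 Male CD-1 mice (25−35 g), cannulated Wistar-Han rats (250 g), beagle dogs (12 kg) and cynomolgus monkeys (7 kg), fasted overnight and fed 1.0 or 2.0 h after dosing. iv 1 mg/kg in saline or 12% sulfobutyl ether β-cyclodextrin; po 3 or 5 mg/kg in 0.5% methylcellulose. Parameters calculated from plasma concentration−time data; mean ± SD for n = 3, individual values for n = 2.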

[8] = Volume of distribution at steady state in CD-1 mouse at 1 mg/kg, iv and 3 or 5 mg/kg, po; assay type: ADME, organism-based; settings: in vivo, read-out: Vdss
Procedure, shortened: (§4)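 Male mice, rats, dogs and cynomolgus monkeys, fasted overnight, fed after dosing. Intravenous dose 1 mg/kg in saline or 12% sulfobutyl ether β-cyclodextrin; oral arm 3 or 5 mg/kg in 0.5% methylcellulose. Steady-state volume derived from plasma concentration−time data; mean ± SD for n = 3, individual values for n = 2.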

Cytochrome P450 1A2 [9] = molecular target: T2, Cytochrome P450 1A2; test: Time-dependent inhibition of CYP1A2 in human liver microsomes; assay type: ADME; procedure, shortened: as §2
Liver microsome = test: Metabolic stability in NADPH-supplemented human liver microsomes assessed as GSH adduct formation; assay type: ADME
Procedure, shortened: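 Incubation in NADPH-supplemented human liver microsomes or cryopreserved human hepatocytes, examined for glutathione adduct formation.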

Cytochrome P450 2D6 [10] = molecular target: T3, Cytochrome P450 2D6; test: Reversible inhibition of CYP2D6 dextromethorphan O-demethylase activity in human liver microsomes by LC-MS/MS analysis; assay type: ADME; procedure, shortened: as §1
[11] = Plasma clearance in CD-1 mouse at 1 mg/kg, iv and 3 or 5 mg/kg, po; assay type: ADME, organism-based; procedure, shortened: as §3
Cytochrome P450 2C9 = Cytochrome P450 2C9 (Homo sapiens, UniProt P11712); test: Time-dependent inhibition of CYP2C9 in human liver microsomes; assay type: ADME; procedure, shortened: as §2
Cytochrome P450 2C19 = Cytochrome P450 2C19 (Homo sapiens, UniProt P33261); test: Time-dependent inhibition of CYP2C19 in human liver microsomes; assay type: ADME; procedure, shortened: as §2
[12] = Volume of distribution at steady state in cynomolgus monkey at 1 mg/kg, iv and 3 or 5 mg/kg, po; assay type: ADME, organism-based, Macaca fascicularis; settings: in vivo, read-out: Vdss; procedure, shortened: as §4
[13] = Oral bioavailability in cynomolgus monkey at 3 or 5 mg/kg; assay type: ADME, organism-based, Macaca fascicularis; settings: in vivo
Procedure, shortened: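 Male CD-1 mice, Wistar-Han rats, beagle dogs and cynomolgus monkeys, fasted overnight and fed after dosing. Given po at 3 or 5 mg/kg in 0.5% methylcellulose, with an iv reference dose of 1 mg/kg. Bioavailability derived from plasma concentration−time data; mean ± SD (n = 3) or individual values (n = 2).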

[14] = Drug excretion in cynomolgus monkey urine at 1 mg/kg, iv; assay type: ADME, organism-based, Macaca fascicularis; settings: read-out: Drug excretion
Procedure, shortened: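 Male animals (beagle dogs 12 kg, Wistar-Han rats 250 g, cynomolgus monkeys 7 kg), fasted overnight and fed 1.0 or 2.0 h after dosing, water ad libitum. Dosed iv at 1 mg/kg in saline or 12% sulfobutyl ether β-cyclodextrin. Fraction of the iv dose excreted unchanged in urine.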

Cytochrome P450 2B6 = molecular target: T4, Cytochrome P450 2B6 (Homo sapiens, UniProt P20813); test: Time-dependent inhibition of CYP2B6 in human liver microsomes; assay type: ADME; procedure, shortened: as §2
T4 sequence (P20813 whole entry): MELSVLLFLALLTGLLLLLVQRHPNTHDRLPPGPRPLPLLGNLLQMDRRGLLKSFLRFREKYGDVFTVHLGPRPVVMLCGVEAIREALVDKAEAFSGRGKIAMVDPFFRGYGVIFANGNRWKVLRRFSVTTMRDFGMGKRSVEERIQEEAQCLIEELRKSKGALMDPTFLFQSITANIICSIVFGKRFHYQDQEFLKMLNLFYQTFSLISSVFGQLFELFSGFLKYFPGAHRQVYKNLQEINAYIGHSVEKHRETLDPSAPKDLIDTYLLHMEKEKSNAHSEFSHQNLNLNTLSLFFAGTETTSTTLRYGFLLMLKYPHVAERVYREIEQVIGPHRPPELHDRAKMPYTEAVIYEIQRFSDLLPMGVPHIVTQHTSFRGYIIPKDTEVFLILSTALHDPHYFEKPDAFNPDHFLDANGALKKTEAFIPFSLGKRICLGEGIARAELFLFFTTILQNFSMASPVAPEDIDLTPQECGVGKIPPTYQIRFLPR

[15] = Fraction unbound in mouse plasma at 2 uM by equilibrium dialysis method; assay type: ADME, cell-free
Procedure, shortened: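 Compound at 2 μM in mouse, rat, dog, monkey or human plasma; unbound fraction measured by equilibrium dialysis and reported as a mean.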

T1 sequence (P08684 whole entry): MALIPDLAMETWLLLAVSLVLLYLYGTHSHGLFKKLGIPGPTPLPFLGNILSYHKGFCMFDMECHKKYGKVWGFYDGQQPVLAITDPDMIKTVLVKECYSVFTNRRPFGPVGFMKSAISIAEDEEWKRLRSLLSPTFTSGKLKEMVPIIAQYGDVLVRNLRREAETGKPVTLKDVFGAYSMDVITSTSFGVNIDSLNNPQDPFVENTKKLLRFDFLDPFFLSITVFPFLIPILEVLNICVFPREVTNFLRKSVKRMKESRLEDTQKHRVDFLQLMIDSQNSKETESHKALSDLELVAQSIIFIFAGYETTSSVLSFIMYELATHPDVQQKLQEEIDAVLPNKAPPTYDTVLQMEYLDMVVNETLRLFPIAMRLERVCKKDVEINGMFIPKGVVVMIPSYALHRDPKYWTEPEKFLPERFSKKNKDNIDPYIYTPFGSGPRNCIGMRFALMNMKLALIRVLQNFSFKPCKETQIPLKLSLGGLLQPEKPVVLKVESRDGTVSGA
T3 sequence (P10635 whole entry): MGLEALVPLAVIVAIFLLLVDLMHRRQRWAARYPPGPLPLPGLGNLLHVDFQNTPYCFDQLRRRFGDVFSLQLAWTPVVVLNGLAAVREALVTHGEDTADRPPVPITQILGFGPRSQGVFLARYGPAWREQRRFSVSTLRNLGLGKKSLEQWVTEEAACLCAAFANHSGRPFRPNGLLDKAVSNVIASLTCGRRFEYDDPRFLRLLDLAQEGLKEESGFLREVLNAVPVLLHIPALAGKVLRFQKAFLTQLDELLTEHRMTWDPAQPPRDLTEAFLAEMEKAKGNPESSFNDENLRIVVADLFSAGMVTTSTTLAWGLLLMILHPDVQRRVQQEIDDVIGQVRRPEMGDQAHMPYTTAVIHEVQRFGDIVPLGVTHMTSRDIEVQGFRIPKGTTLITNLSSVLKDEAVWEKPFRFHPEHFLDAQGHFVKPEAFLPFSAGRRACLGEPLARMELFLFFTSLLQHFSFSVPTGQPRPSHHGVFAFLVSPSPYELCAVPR
Sequence of Cytochrome P450 2C9 (P11712 whole entry): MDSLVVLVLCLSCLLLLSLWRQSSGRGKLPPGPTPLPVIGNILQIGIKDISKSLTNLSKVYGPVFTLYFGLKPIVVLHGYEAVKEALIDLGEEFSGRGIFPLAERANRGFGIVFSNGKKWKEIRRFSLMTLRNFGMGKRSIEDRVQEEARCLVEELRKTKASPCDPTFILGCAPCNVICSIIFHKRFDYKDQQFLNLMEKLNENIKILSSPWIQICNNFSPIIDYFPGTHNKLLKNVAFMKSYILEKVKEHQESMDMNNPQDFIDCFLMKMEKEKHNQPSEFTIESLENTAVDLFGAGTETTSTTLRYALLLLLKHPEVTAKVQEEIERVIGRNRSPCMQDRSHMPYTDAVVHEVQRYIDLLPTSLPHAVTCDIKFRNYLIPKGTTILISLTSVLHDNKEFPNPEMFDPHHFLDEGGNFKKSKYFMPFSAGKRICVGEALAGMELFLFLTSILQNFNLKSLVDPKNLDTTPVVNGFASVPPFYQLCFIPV
Sequence of Cytochrome P450 2C19 (P33261 whole entry): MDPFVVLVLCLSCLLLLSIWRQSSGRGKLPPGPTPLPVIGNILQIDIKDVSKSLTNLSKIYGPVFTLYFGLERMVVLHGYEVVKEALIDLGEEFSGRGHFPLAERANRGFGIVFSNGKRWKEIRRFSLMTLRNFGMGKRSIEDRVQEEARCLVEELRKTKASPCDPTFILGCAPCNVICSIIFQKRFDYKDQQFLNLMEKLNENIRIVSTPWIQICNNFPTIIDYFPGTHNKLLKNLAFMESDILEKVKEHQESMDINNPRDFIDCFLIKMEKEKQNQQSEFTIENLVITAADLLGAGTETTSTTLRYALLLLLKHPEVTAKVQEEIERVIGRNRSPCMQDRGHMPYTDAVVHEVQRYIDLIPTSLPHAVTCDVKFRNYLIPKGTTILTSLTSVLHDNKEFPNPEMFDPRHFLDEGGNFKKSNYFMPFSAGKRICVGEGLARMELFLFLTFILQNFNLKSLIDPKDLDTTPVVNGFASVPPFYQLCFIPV

Retention_time [1] | Drug metabolism [2] | SMILES | IC50 (Cytochrome P450 3A4 [3]) | IC50 (Cytochrome P450 1A2 [4]) | IC50 (Cytochrome P450 2D6 [5]) | IC50 (Cytochrome P450 3A4 [6]) | half-life [7] | Vd [8] | IC50 (Cytochrome P450 1A2 [9]) | Stability (Liver microsome) | IC50 (Cytochrome P450 2D6 [10]) | clearance [11] | IC50 (Cytochrome P450 2C9) | IC50 (Cytochrome P450 2C19) | Vd [12] | bioavailability [13] | dose excreted [14] | IC50 (Cytochrome P450 2B6) | fraction unbound at 2 µM [15]
17.49 min | metabolite_detected | COc1ccc(-c2cc(=O)[nH]c(=S)n2CCO)c(OC)c1 | – | – | – | – | – | – | – | – | – | – | – | – | – | – | – | – | –
– | – | COc1ccc(Cl)cc1-c1cc(=O)[nH]c(=S)n1CC(N)=O [PF-06282999] | > 100 µM | > 100 µM | > 100 µM | > 100 µM | 3.28 h | 0.9 L/kg | > 100 µM | Stable | > 100 µM | 10.1 mL/min/kg | > 100 µM | > 100 µM | 1.09 L/kg | 76% | 26% | > 100 µM | 0.451
